What is called MIC is the lowest concentration that inhibits growth of the organism. Read a low MIC as a more susceptible organism. Broadly, the IC50 is the concentration that gives 50% inhibition. Read a high IC50 as lower potency.

The record followed here is ChEMBL document CHEMBL1800069, “Structure-based design of a new series of D-glutamic acid based inhibitors of bacterial UDP-N-acetylmuramoyl-L-alanine:D-glutamate ligase (MurD)” (J Med Chem, 2011).

Assay [1] relates to Escherichia coli. Briefly: Inhibition of Escherichia coli MurD ligase catalyzed addition of D-Glu to UDP-MurNAc-L-Ala assessed as residual activity at 500 uM after 15 mins by colorimetric analysis. The method, boiled down: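 E. coli MurD activity read by malachite green detection of released orthophosphate, with 0.01% Triton X-100 present. Residual activity (%) measured with 500 μM test compound. Values are the mean of two independent experiments, with standard deviations within ±10% of the mean.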

A further assay concerns Staphylococcus aureus. Briefly: Antibacterial activity against Staphylococcus aureus ATCC 29213 after 18 to 24 hrs by CLSI method. Type of assay: functional.
Assay [2] deals with Escherichia coli. Briefly: Antibacterial activity against Escherichia coli ATCC 25922 after 18 to 24 hrs by CLSI method. Type of assay: functional, organism-based.
The next assay has as its system Enterococcus faecalis. The assay is described as follows: Antibacterial activity against Enterococcus faecalis ATCC 29212 after 18 to 24 hrs by CLSI method. Type of assay: functional.
The next assay concerns Pseudomonas aeruginosa. The assay is described as follows: Antibacterial activity against Pseudomonas aeruginosa ATCC 27853 after 18 to 24 hrs by CLSI method. Type of assay: functional, organism-based.
Assay [3] can be described thus: Inhibition of Escherichia coli MurD ligase catalyzed addition of D-Glu to UDP-MurNAc-L-Ala after 15 mins by colorimetric analysis. Put shortly: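 Malachite green colorimetric detection of orthophosphate released by E. coli MurD ligase, with 0.01% Triton X-100 present to avoid aggregate-based nonspecific inhibition. IC50 is taken as the inhibitor concentration that leaves 50% residual enzyme activity.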

≈ marks a conversion by molar mass, not a printed value. Calls of active or inactive are those of the source. No cut-off for these calls is given here.

Consider `O=C(O)CC[C@@H](NC(=O)c1ccc2ccn(Cc3ccc(OCC(=O)O)cc3)c2c1)C(=O)O`, for which the Activity with Escherichia coli [1] was found to be 94%. On to `COC(=O)CCC(=O)N(Cc1cccc(C(=O)N[C@H](CCC(=O)OC)C(=O)OC)c1)c1ccc(/C=C2\SC(=S)NC2=O)cc1`, for which the result in the assay on Staphylococcus aureus, in the assay with Escherichia coli [2], in the assay on Enterococcus faecalis and with Pseudomonas aeruginosa was inactive.

In the case of `O=C(O)CC[C@@H](NC(=O)c1cccc(CNc2ccc(OCC(=O)O)cc2)c1)C(=O)O`, the Activity with Escherichia coli [1] is 87%.

In the case of `O=C(O)CC[C@@H](NC(=O)c1cccc(CN(C(=O)CC(=O)O)c2ccc(/C=C3\SC(=S)NC3=O)cc2)c1)C(=O)O`, the result in the assay on Escherichia coli [2] and with Pseudomonas aeruginosa was inactive. In addition, in the assay with Enterococcus faecalis, the MIC worked out at 128 µg/mL (≈ 219 µM). This compound also displayed an IC50 in assay [3] of 3 µM.

In the case of `O=C(O)CC[C@@H](NC(=O)c1cc(CNc2ccc(/C=C3\SC(=S)NC3=O)cc2)ccc1O)C(=O)O`, half-maximal inhibition in assay [3] (IC50) was put at 124 µM. For `N=C1NC(=O)/C(=C/c2ccc(NCc3cccc(C(=O)N[C@H](CCC(=O)O)C(=O)O)c3)cc2)S1`, the Activity in the assay with Escherichia coli [1] was found to be 85%. As to `O=C(O)CCC(=O)N(Cc1cccc(C(=O)N[C@H](CCC(=O)O)C(=O)O)c1)c1ccc(/C=C2\SC(=S)NC2=O)cc1`, the MIC against Staphylococcus aureus and in the assay on Enterococcus faecalis was 128 µg/mL (≈ 213 µM) in each case. In addition, the result in the assay on Escherichia coli [2] and in the assay on Pseudomonas aeruginosa was inactive. This compound also returned an IC50 in assay [3] of 7 µM.

On to `O=C(O)CC[C@@H](NC(=O)c1ccc(NCc2ccc(/C=C3\SC(=O)NC3=O)cc2)cc1)C(=O)O`, for which the Activity in the assay on Escherichia coli [1] was found to be 88%. `O=C(O)CC[C@@H](NC(=O)c1cccc(CN(C(=O)C(=O)O)c2ccc(/C=C3\SC(=O)NC3=O)cc2)c1)C(=O)O`: in assay [3], half-maximal inhibition (IC50) was put at 40 µM. Regarding `O=C(O)CC[C@@H](NC(=O)c1cccc(CNc2ccc(/C=C3\NC(=O)NC3=O)cc2)c1)C(=O)O`, in the assay with Escherichia coli [1], the Activity amounted to 99%. Same read-out and setting: with `O=C(O)CC[C@@H](NC(=O)c1cccc(CNc2cccc(OCC(=O)O)c2)c1)C(=O)O` the figure was 89%. Regarding `O=C(O)CC[C@@H](NC(=O)c1cccc(CN(C(=O)C(=O)O)c2ccc(/C=C3\SC(=S)NC3=O)cc2)c1)C(=O)O`, the IC50 in assay [3] came out at 5 µM.

As to `COC(=O)CC[C@@H](NC(=O)c1cccc(CN(C(=O)CC(=O)OC)c2ccc(/C=C3\SC(=S)NC3=O)cc2)c1)C(=O)OC`, the outcome in the assay with Staphylococcus aureus, with Escherichia coli [2], with Enterococcus faecalis and in the assay on Pseudomonas aeruginosa was inactive. Turning to `O=C(O)CC[C@@H](NC(=O)c1cc(CNc2ccc(/C=C3\SC(=S)NC3=O)cc2)ccc1F)C(=O)O`, the IC50 in assay [3] was found to be 253 µM. As to `O=C(O)CC[C@@H](NC(=O)c1cc(CNc2ccc(/C=C3\SC(=O)NC3=O)cc2)ccc1F)C(=O)O`, in the assay with Escherichia coli [1], the Activity worked out at 71%. `O=C(O)CCC(=O)N(Cc1cccc(C(=O)N[C@H](CCC(=O)O)C(=O)O)c1)c1ccc(/C=C2\SC(=O)NC2=O)cc1`: the IC50 in assay [3] turned out to be 105 µM. Consider `O=C(O)/C=C/c1ccc(NCc2cccc(C(=O)N[C@H](CCC(=O)O)C(=O)O)c2)cc1`, for which the Activity with Escherichia coli [1] came to 96%. For the compound `O=C(O)CC[C@@H](NC(=O)c1cccc(CN(C(=O)CC(=O)O)c2ccc(/C=C3\SC(=O)NC3=O)cc2)c1)C(=O)O`, 15 µM corresponded to half-maximal inhibition in assay [3] (IC50).
